Test results: ChEMBL document CHEMBL3352065, “Greensporones: resorcylic acid lactones from an aquatic Halenospora sp” (J Nat Prod, 2014)
Activity calls are given as the source filed them. No cut-off for these calls is given here.

Legend:
HT-29 [1] = test: Cytotoxicity against human HT-29 cells assessed as cell viability at 10 nM after 72 hrs; format: functional; conditions: HT-29, 72 h, read-out: Activity
Method in brief: (§1)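 Vinblastine was the positive control, at 10 nM in HT-29 and 1 nM in MDA-MB-435 cells. Cells were seeded at 5000/well, incubated overnight, then exposed for 72 h at 37 °C in 5% CO2. Viability was read by absorbance assay of viable cells and expressed as % viable cells.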

MDA-MB-435 [2] = test: Cytotoxicity against human MDA-MB-435 cells assessed as cell viability at 1 nM after 72 hrs; format: functional; conditions: MDA-MB-435, 72 h, read-out: Activity; method in brief: as §1
TAK1/TAB1 (Homo sapiens) = TAK1/TAB1 (Homo sapiens) (UniProt Q15750+O43318); test: Inhibition of Tak1-TAB1 (unknown origin) assessed as enzyme activity by Kinase-Glo Plus luminescence kinase assay; format: protein-complex assay
HT-29 [3] = test: Cytotoxicity against human HT-29 cells assessed as cell viability after 72 hrs; format: functional, cell-based; conditions: HT-29, 72 h
Method in brief: (§2)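 ATCC lines grown in RPMI 1640 with 10% FBS, penicillin and streptomycin at 37 °C, 5% CO2. Log-phase cells were trypsinized, washed twice, seeded at 5000/well and incubated overnight. Compound was added from DMSO at 20, 4, 0.8, 0.16 and 0.032 μM (0.5% DMSO final) for 72 h at 37 °C. Viable cells were read by commercial absorbance assay. IC50 is growth inhibition to 50% of DMSO control.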

MDA-MB-435 [4] = test: Cytotoxicity against human MDA-MB-435 cells assessed as cell viability after 72 hrs; format: functional, cell-based; conditions: MDA-MB-435, 72 h; method in brief: as §2

Compound	inhibition (TAK1/TAB1 (Homo sapiens))	viability at 0.01 µM (HT-29 [1])	viability at 0.001 µM (MDA-MB-435 [2])	IC50 (HT-29 [3])	IC50 (MDA-MB-435 [4])
CC[C@]1(O)C[C@@H]2CN(CCc3c([nH]c4ccccc34)[C@@](C(=O)OC)(c3cc4c(cc3OC)N(C)[C@H]3[C@@](O)(C(=O)OC)[C@H](OC(C)=O)[C@]5(CC)C=CCN6CC[C@]43[C@@H]65)C2)C1 [VINBLASTINE]	–	44%	21%	–	–
COc1cc(O)c(Cl)c2c1C(=O)O[C@@H](C)CC[C@@H](O)CC/C=C\C(=O)C2	inactive	–	–	–	–
COc1cc(O)cc2c1C(=O)O[C@@H](C)CC[C@@H](O)CC/C=C/C(=O)C2	inactive	–	–	25.4 µM	11.2 µM
COc1cc(O)cc2c1C(=O)O[C@@H](C)CC[C@H]1CC[C@@H](CC(=O)C2)O1	inactive	–	–	–	–
C[C@H]1CCCCC/C=C/C(=O)Cc2cc(O)cc(O)c2C(=O)O1	inactive	–	–	13.8 µM	14.5 µM
COc1cc(O)c(Cl)c2c1C(=O)O[C@@H](C)CCC(=O)CCCCC(=O)C2	inactive	–	–	–	–
COc1cc(O)cc2c1C(=O)O[C@@H](C)CC[C@H]1CC[C@H](CC(=O)C2)O1	inactive	–	–	–	–

Second part, led by results:

inhibition (TAK1/TAB1 (Homo sapiens))	Compound	viability at 0.01 µM (HT-29 [1])	viability at 0.001 µM (MDA-MB-435 [2])	IC50 (HT-29 [3])	IC50 (MDA-MB-435 [4])
inactive	COc1cc(O)c(Cl)c2c1C(=O)O[C@@H](C)CC[C@@H](O)CCCCC(=O)C2	–	–	–	–
inactive	COc1cc(O)c(Cl)c2c1C(=O)O[C@@H](C)CCC(=O)CC/C=C\C(=O)C2	–	–	–	–
inactive	COc1cc(O)cc2c1C(=O)O[C@@H](C)CCC(=O)CC/C=C/C(=O)C2	–	–	> 20 µM	14.1 µM
inactive	COc1cc(O)cc2c1C(=O)O[C@@H](C)CCCCC/C=C/C(=O)C2	–	–	7.5 µM	2.9 µM
inactive	COc1cc(O)c(Cl)c2c1C(=O)O[C@@H](C)CCC(=O)CC/C=C/C(=O)C2	–	–	> 20 µM	14.1 µM
inactive	COc1cc(O)cc2c1C(=O)O[C@@H](C)CCCCCCCC(=O)C2	–	–	–	–
